STEP inh – STEP (human) phosphatase inhibition; recombinant STEP, OMFP fluorogenic substrate, fluorescence; P54829; inhibition, % at 20 µM; actives 0.25% (n = 360,000); AID 588621;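 active = inhibition at 20 µM, scaled per plate between control wells, above about 37%, limit read from the data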;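 note: 0% = DMSO with enzyme and substrate and 100% = substrate only without enzyme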
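System: STEP (striatal-enriched tyrosine phosphatase) enzyme, cell-free; medium: Bis-Tris pH 6.0 buffer with DTT, detergent; dosing: 20 µM, 1% DMSO; times: reaction 20 min, ambient temperature; detection: fluorescence, 480/540 nm; read-out basis: normalized % inhibition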
NadD block – blocks S. aureus nicotinate mononucleotide adenylyltransferase; purified NadD enzyme, colorimetric absorbance read-out; inhibition, % at 20 µM; actives 0.78% (n = 360,000); AID 602399; in the data active = inhibition above about 26%
LMPTP inh – blocks human LMPTP phosphatase. P24666. recombinant LMPTP-A, OMFP fluorogenic substrate, fluorescence intensity. inhibition, % at 20 µM. actives 0.22% (n = 360,000);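 active = compounds that cut the enzyme signal by at least half of the control window in the single-dose screen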;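 note: plate controls were DMSO wells with enzyme plus substrate for no effect and substrate without enzyme for full effect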
Target sequence (P24666 whole entry, looked up): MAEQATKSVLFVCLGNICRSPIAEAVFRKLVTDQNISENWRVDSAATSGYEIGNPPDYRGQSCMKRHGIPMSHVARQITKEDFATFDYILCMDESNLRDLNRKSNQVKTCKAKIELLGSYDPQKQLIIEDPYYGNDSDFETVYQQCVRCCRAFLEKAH
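Buffer or medium: Bis-Tris pH 6.0, DTT, detergent; Assay system: LMPTP-A enzyme; Quantity: 0.625 nM enzyme; Detection: endpoint fluorescence intensity; Times: 50 min dark incubation at room temperature; Controls: substrate-only low control, DMSO enzyme-plus-substrate high control; Doses: single 20 µM dose; Read-out: percent inhibition versus substrate-only and uninhibited controls; Reagent: 400 µM OMFP.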
DNMT1 inh – inhibitors of human DNMT1; inhibition (reported as % activation of signal), % at 10 µM; DNMT1 molecular beacon, Hinp1I cleavage, fluorescence; AID 588458; P26358; actives 0.83% (n = 360,000); in the data active = inhibition above about 50%
Scp1 inh – Scp-1 (human) phosphatase inhibition; Recombinant Scp1, phosphopeptide, malachite green phosphate absorbance; inhibition, % at 20 µM; actives 0.88% (n = 340,000);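 active = inhibition above about 50% at 20 µM, limit read from the data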;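 note: plate controls were DMSO wells with enzyme for no effect and wells lacking enzyme for full effect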
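Times: enzyme reaction 45 min at room temperature, colour 5 min, stabilisation 30 min. Material: SCP-1 catalytic fragment, aa 76-261. Medium: Acidic Tris acetate buffer with magnesium and detergent. Signal: colorimetric free-phosphate detection, absorbance 630 nm. Read-out basis: % inhibition of SCP-1 phosphate liberation. Reagent: Phosphorylated 17-residue peptide substrate.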
SUMO1-SIM PPI – modulators of human SUMO1-mediated protein-protein interactions. SUMO1 binding to a labelled peptide, TR-FRET, 1 h. P63165. inhibition, % at 20 µM. actives 0.33% (n = 360,000); in the data active = inhibition above about 37%
Target sequence (P63165 whole entry, looked up): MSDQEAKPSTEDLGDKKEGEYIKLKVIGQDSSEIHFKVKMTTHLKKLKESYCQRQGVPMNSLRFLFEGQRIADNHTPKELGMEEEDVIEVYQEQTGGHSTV
* hit, by the source's call; . = no result shown; ! = not confirmed by another sample. An excerpt weighted towards active compounds, which were near 2.4% of everything screened.

SMILES	STEP inh	NadD block	LMPTP inh	DNMT1 inh	Scp1 inh	SUMO1-SIM PPI
Brc1ccc(C2Nc3cccc4cccc(c34)N2)s1	8	20	0	55*	-3	9
Cc1cc(F)c(F)c(C(=O)N2CCCCC2C)c1Cl (centres undefined)	-3	-1	-2	0	-2	-1
CC(C)CN(C(=O)COC(=O)c1ccc([N+](=O)[O-])s1)c1c(N)n(Cc2ccccc2)c(=O)[nH]c1=O	0	-5	-1	56*	-4	-19
Fc1cccc(Cc2c(-c3ccco3)nc3ccc(Cl)cn23)c1	-4	11	1	19	.	0
Cc1c(N2C(=O)c3ccc4c5c(ccc(c35)C2=O)CC4)c(=O)n(-c2ccccc2)n1C	7	20	52*	90*	65*	-5
Cc1cccc(N2CCN(S(=O)(=O)c3ccc4c(c3)NC(=O)CS4)CC2)c1C	0	9	3	-6	-7	-3
O=C(CSc1nc2nn(-c3ccccc3)c(=O)c-2c2n1CCCCC2)c1ccc(O)c(O)c1	3	57*	68*	2	49	3
COc1ccc(/C(C)=N/NC(=O)CNC(=O)c2cccnc2)cc1OC	-1	-11	-1	2	3	-5
O=C(CCc1ccc(S(=O)(=O)NCc2ccccc2)cc1)NCC1CCCO1 (centres undefined)	4	-5	-1	-1	-2	-1
CCOc1cccc(C(=O)Nc2nc(-c3ccc(S(=O)(=O)N4CCOCC4)cc3)cs2)c1	-4	15	1	6	-7	0
CC(=O)N1N=C(c2ccccc2)CC1c1cccs1 (centres undefined)	1	2	-1	3	-12	-4
Cc1cc(C)c(C#N)c(N2CCN(Cc3ccc4c(c3)OCO4)CC2)n1	0	-12	0	-1	42	-3
CCOC(=O)c1c(NC(=O)C2CCCO2)sc(C)c1C (centres undefined)	-1	1	0	4	-5	-1
CN(C(=O)COC(=O)c1ccc(-c2ccc(O)cc2)cc1)C1CCS(=O)(=O)C1 (centres undefined)	-1	-4	1	-1	-6	39*
NC1=NC[C@@H](CC2CCCCC2)N1CCc1cc(C(F)(F)F)cc(C(F)(F)F)c1	4	9	-1	62*	16	-84
O=C(COC(=O)c1ccc(Br)o1)Nc1ccc2[nH]c(=O)[nH]c2c1	2	-3	-1	8	1	39*
CC(C)c1ccc(/C=N/NC(=O)C2CCCC2)cc1	-1	-1	0	3	-13	-9
O=C(Nc1ccccc1N1CCN(c2ccccc2)CC1)C12CC3CC(CC(C3)C1)C2	0	10	3	-2	3	-5
NCCCC[C@H]1NC(=O)[C@H](CCC(=O)O)NC(=O)c2cc([N+](=O)[O-])cc(I)c2OCC[C@@H](C(N)=O)NC1=O	.	.	.	.	91*	.
CC(C)[C@H](CO)Nc1nc(Nc2ccc(Cl)c(C(=O)O)c2)c2ncn(C(C)C)c2n1	-2	8	1	1	4	69*
Cc1[nH]ccc(=O)c1Cc1c(Cl)cccc1Cl	-1	-4	78*	-2	-6	0
CCCCOc1ccc(-c2nnc(-c3ccncc3)o2)cc1	-1	7	-1	2	-7	0
Cc1ccc(NC(=O)c2ccc(OC(=O)CCN3C(=O)c4ccccc4C3=O)cc2)cc1	10	-5	0	50*	0	21
O=C(O)c1cnn2c(C(F)F)cc(C3CC3)nc12	-2	3	-2	-1	-3	3
c1ccc(-c2nc(NCc3cccnc3)c3ccccc3n2)cc1	1	2	58*	-3	-4	6
